Assay results published in ChEMBL document CHEMBL3576816, “5'-Silylated 3'-1,2,3-triazolyl Thymidine Analogues as Inhibitors of West Nile Virus and Dengue Virus” (J Med Chem, 2015).
The source made the active and inactive calls. The rule behind the calls is not given here.

Columns and labels:
West Nile virus [1] = experiment: Antiviral activity against West Nile virus infected in BHK-WII RepRen1B cells assessed as inhibition of viral replication at 10 uM after 3 days by luciferase reporter gene assay relative to control; assay type: functional; conditions: 72 h
In short: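 Compound (DMSO, 10 μM final) added next day in triplicate; lycorine 1 μM served as control inhibitor. Three days on, live-cell Renilla substrate (1:1000 in phenol-red-free DME, 10% FBS) replaced medium. Luminescence measured; triplicate means compared with DMSO-alone wells.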

[2] = target: Human immunodeficiency virus type 1 reverse transcriptase (Human immunodeficiency virus 1) (UniProt Q72547); experiment: Inhibition of HIV1 reverse transcriptase
Dengue virus = experiment: Antiviral activity against Dengue virus infected in BHK pD2-hRucPac-2ATG cells assessed as inhibition of viral replication at 10 uM after 3 days by luciferase reporter gene assay relative to control; assay type: functional; conditions: 72 h
In short: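 Renilla luciferase-bearing DENV subgenomic replicon BHK cells, kept on 3 μg/mL puromycin, seeded at 1.5 × 10^3/well without selection. Next day, 10 μM final compound in DMSO added to triplicate wells; MPA 1 μM as control inhibitor. After 3 days, medium swapped for live-cell Renilla substrate (1:1000, phenol-red-free DME, 10% FBS). Luminescence read; triplicate mean compared with DMSO-only wells.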

[3] = test system: unidentified influenza virus; experiment: Antiviral activity against Influenzae virus; assay type: functional, organism-based
Human betaherpesvirus 5 = experiment: Antiviral activity against Human cytomegalovirus; assay type: functional, organism-based
[4] = test system: Human immunodeficiency virus 1; experiment: Antiviral activity against HIV1; assay type: functional, organism-based
[5] = Cytotoxicity against BHK cells infected with Dengue virus replicon assessed as cell viability at 10 uM after 3 days by CellTiter 96 aqueous one solution cell proliferation assay relative to control; assay type: cell-based, Mesocricetus auratus; conditions: hamster, bhk, 72 h, 10 µM
In short: (§1)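 DENV replicon BHK cells, 1.5 × 10^3/well, plated without antibiotic selection; next day compound in DMSO (10 μM final for screening, or eight serial dilutions), 3 days at 37°C, 5% CO2. Tetrazolium (MTS-type) reagent, absorbance 450 nm, triplicate means versus DMSO wells; CC50 = 50% reduction in proliferation; CC50s mean ± SD of two experiments, top dose 200 μM.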

[6] = Cytotoxicity against BHK cells infected with West Nile virus replicon assessed as cell viability at 10 uM after 3 days by CellTiter 96 aqueous one solution cell proliferation assay relative to control; assay type: cell-based, Mesocricetus auratus; conditions: hamster, bhk, 72 h, 10 µM
In short: as §1, with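 “WNV” for “DENV”, “about 3” for “1.5”, “Tetrazolium” for “Tetrazolium (MTS-type)”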

Hepatitis C virus = experiment: Antiviral activity against HCV; assay type: functional, organism-based; conditions: Hepacivirus hominis
dengue virus type 3 = experiment: Displacement of [3H]-SAM from biotinylated Dengue virus 3 methyltransferase expressed in Escherichia coli at 20 uM preincubated for 20 mins followed by [3H]-SAM addition measured after 15 mins by scintillation counting analysis
In short: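 Biotinylated refolded E. coli-expressed DENV3 MTase (580 nM) with SPA beads (1.5 mg/mL) and 20 μM competitor (compound, SAM or sinefungin) in Tris pH 7.5 buffer with NaCl, KCl, MgCl2, MnCl2, CHAPS, 20 min at 23°C; 3H-SAM (425 nM) added, 15 min at 23°C, centrifuged, scintillation proximity counting.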

[7] = Cytotoxicity against BHK cells infected with West Nile virus replicon assessed as cell viability after 3 days by CellTiter 96 aqueous one solution cell proliferation assay; assay type: cell-based, Mesocricetus auratus; conditions: hamster, 72 h
In short: as §1, with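 “WNV” for “DENV”, “about 3” for “1.5”, “Tetrazolium” for “Tetrazolium (MTS-type)”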

West Nile virus [8] = experiment: Antiviral activity against West Nile virus infected in BHK-WII RepRen1B cells assessed as inhibition of viral replication after 3 days by luciferase reporter gene assay; assay type: functional, organism-based; conditions: 72 h

Compound | inhibition at 10 µM (West Nile virus [1]) [%] | inhibition [2] | inhibition at 10 µM (Dengue virus) [%] | Activity [3] | Activity (Human betaherpesvirus 5) | Activity [4] | Activity [5] [%] | Activity [6] [%] | Activity (Hepatitis C virus) | inhibition (dengue virus type 3) | CC50 [7] [µM] | EC50 (West Nile virus [8]) [µM]
Cc1cn([C@H]2C[C@H](NC(=O)c3ccc4ccccc4n3)[C@@H](CO[Si](C)(C)C(C)(C)C)O2)c(=O)[nH]c1=O | 24 | inactive | 51 | inactive | inactive | inactive | 98 | 89 | inactive |  |  | 
Cc1cn([C@H]2C[C@H](n3nncc3C3CC3)[C@@H](CO[Si](C)(C)C(C)(C)C)O2)c(=O)[nH]c1=O | 21 | inactive | 6.4 | inactive | inactive | inactive | 93 | 100 | inactive |  |  | 
Cc1cn([C@H]2C[C@H](n3nncc3COc3ccccc3)[C@@H](CO[Si](C)(C)C(C)(C)C)O2)c(=O)[nH]c1=O | 50 | inactive | 28 | inactive | inactive | inactive | 84 | 100 | inactive |  |  | 
Cc1cn([C@H]2C[C@H](NC(=O)c3ccc4ccccc4c3)[C@@H](CO[Si](C)(C)C(C)(C)C)O2)c(=O)[nH]c1=O | 99 | inactive | 98 | inactive | inactive | inactive | 10 | 51 | inactive |  |  | 
COc1ccc2cc(-c3cnnn3[C@H]3C[C@H](n4cc(C)c(=O)[nH]c4=O)O[C@@H]3CO[Si](C(C)C)(C(C)C)C(C)C)ccc2c1 | 98 | inactive | 98 | inactive | inactive | inactive | 53 | 67 | inactive |  |  | 
Cc1cn([C@H]2C[C@H](n3cc(-c4cc5ccccc5c5ccccc45)nn3)[C@@H](CO[Si](C)(C)C(C)(C)C)O2)c(=O)[nH]c1=O | 97 | inactive | 77 | inactive | inactive | inactive | 81 | 100 | inactive |  |  | 
Cc1cn([C@H]2C[C@H](N)[C@@H](CO[Si](C)(C)C(C)(C)C)O2)c(=O)[nH]c1=O | 0 | inactive | 0 | inactive | inactive | inactive | 100 | 100 | inactive |  |  | 
Cc1cn([C@H]2C[C@H](NC(=O)c3c[nH]c4ccccc34)[C@@H](CO[Si](C)(C)C(C)(C)C)O2)c(=O)[nH]c1=O | 19 | inactive | 90 | inactive | inactive | inactive | 27 | 93 | inactive |  |  | 
COc1ccc2cc(-c3cnnn3[C@H]3C[C@H](n4cc(C)c(=O)[nH]c4=O)O[C@@H]3CO[Si](c3ccccc3)(c3ccccc3)C(C)(C)C)ccc2c1 | 99 | inactive | 100 | inactive | inactive | inactive | 11 | 38 | inactive |  |  | 
Cc1cn([C@H]2C[C@H](n3nncc3-c3cc4ccccc4c4ccccc34)[C@@H](CO[Si](C)(C)C(C)(C)C)O2)c(=O)[nH]c1=O | 99 | inactive | 21 | inactive | inactive | inactive | 100 | 69 | inactive |  |  | 
COc1ccc2cc(C(=O)N[C@H]3C[C@H](n4cc(C)c(=O)[nH]c4=O)O[C@@H]3CO[Si](C)(C)C(C)(C)C)ccc2c1 | 95 | inactive | 92 | inactive | inactive | inactive | 8 | 50 | inactive |  |  | 
C[S+](CC[C@H](N)C(=O)[O-])C[C@H]1O[C@@H](n2cnc3c(N)ncnc32)[C@H](O)[C@@H]1O (some centres undefined) |  |  |  |  |  |  |  |  |  | Active |  | 
Cc1cn([C@H]2C[C@H](n3nncc3-c3cccc4ccccc34)[C@@H](CO[Si](C)(C)C(C)(C)C)O2)c(=O)[nH]c1=O | 100 | inactive | 99 | inactive | inactive | inactive | 60 | 8 | inactive |  |  | 
Cc1cn([C@H]2C[C@H](n3nncc3-c3ccc(Oc4ccccc4)cc3)[C@@H](CO[Si](C)(C)C(C)(C)C)O2)c(=O)[nH]c1=O | 95 | inactive | 95 | inactive | inactive | inactive | 73 | 79 | inactive |  |  | 
Cc1cn([C@H]2C[C@H](NC(=O)NC34CC5CC(CC(C5)C3)C4)[C@@H](CO[Si](C)(C)C(C)(C)C)O2)c(=O)[nH]c1=O |  |  |  |  |  |  |  |  |  | Active | 16 | 10
Cc1cn([C@H]2C[C@H](N3C(=O)CSC3c3ccccc3)[C@@H](CO[Si](C)(C)C(C)(C)C)O2)c(=O)[nH]c1=O (mixture of isomers) | 26 | inactive | 22 | inactive | inactive | inactive | 98 | 94 | inactive |  |  | 
Nc1ncnc2c1ncn2[C@@H]1O[C@H](C[C@@H](N)CC[C@H](N)C(=O)O)[C@@H](O)[C@H]1O |  |  |  |  |  |  |  |  |  | Active |  | 
Cc1cn([C@H]2C[C@H](n3nncc3-c3ccc(-c4ccccc4)cc3)[C@@H](CO[Si](C)(C)C(C)(C)C)O2)c(=O)[nH]c1=O | 100 | inactive | 99 | inactive | inactive | inactive | 47 | 10 | inactive |  |  | 
Cc1cn([C@H]2C[C@H](NC(=O)c3c4ccccc4cc4ccccc34)[C@@H](CO[Si](C)(C)C(C)(C)C)O2)c(=O)[nH]c1=O | 0 | inactive | 7.6 | inactive | inactive | inactive | 98 | 100 | inactive |  |  | 
